Broadly, the logD is the decadic logarithm of the distribution of all forms, ionised or not, between an organic phase and buffer at a given pH. The pIC50 is the IC50 on a negative log10 scale, so that one unit is a factor of ten.

pIC50: −log10 of the molar value.

From ChEMBL document CHEMBL1153177, “Exploring SAR features in diverse library of 4-cyanomethyl-pyrazole-3-carboxamides suitable for further elaborations as CB1 antagonists” (Bioorg Med Chem Lett, 2010) come the findings set out here.

A short description of data set [1]: Octanol-water partition coefficient, log D of the compound. It counts as physicochemical.
For data set [2], the target named is T1, Cannabinoid receptor 1 (Homo sapiens, UniProt P21554). The class given is functional, cell-based, CHO-K1.
In data set [3] the target is T1, Cannabinoid receptor 1. The data set is described as follows: Inverse agonist activity at human recombinant CB1 receptor expressed in CHO-K1 cells assessed as stimulation of GTPgammaS binding. It counts as functional, cell-based. The essentials: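 Membranes came from CHO-K1 cells stably transfected with recombinant human CB1. Efficacy above 100% was taken as inverse agonist activity. IC50 values are the mean of at least two determinations.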
For orientation: Binding of GTPγS marks nucleotide exchange on a G protein.

T1 sequence (P21554 whole entry): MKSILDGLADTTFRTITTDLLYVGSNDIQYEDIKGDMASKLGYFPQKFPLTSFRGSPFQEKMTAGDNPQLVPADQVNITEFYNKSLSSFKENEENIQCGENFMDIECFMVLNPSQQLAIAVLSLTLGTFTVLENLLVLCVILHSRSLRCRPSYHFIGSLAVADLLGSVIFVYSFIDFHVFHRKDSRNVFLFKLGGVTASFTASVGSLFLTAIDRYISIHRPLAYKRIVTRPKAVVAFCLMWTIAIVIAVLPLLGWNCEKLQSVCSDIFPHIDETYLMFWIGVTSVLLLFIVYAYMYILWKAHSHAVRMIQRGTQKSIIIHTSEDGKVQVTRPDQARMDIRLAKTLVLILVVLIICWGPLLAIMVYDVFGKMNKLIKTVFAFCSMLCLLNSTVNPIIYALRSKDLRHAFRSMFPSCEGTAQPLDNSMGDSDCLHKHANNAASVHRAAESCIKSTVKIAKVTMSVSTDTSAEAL

For the compound `N#CCc1c(C(=O)Nc2cnc3ccccc3c2)nn(-c2ccccc2Cl)c1-c1ccc(Cl)cc1`, the logD in data set [1] was 4. Besides, the pIC50 on Cannabinoid receptor 1 [2] is 7.72.
In data set [1], `N#CCc1c(C(=O)NCCN2CCCCC2)nn(-c2ccccc2Cl)c1-c1ccc(Cl)cc1` registered a logD of 2.9. Moreover, the pIC50 against Cannabinoid receptor 1 [2] was 5.95.
In turn, `COC(=O)C(NC(=O)c1nn(-c2ccccc2Cl)c(-c2ccc(Cl)cc2)c1CC#N)C(C)C` (stereo not drawn) had a pIC50 against Cannabinoid receptor 1 [2] of 8.14.
At Cannabinoid receptor 1 [2], `N#CCc1c(C(=O)N2Cc3ccc(Br)cc3C2)nn(-c2ccccc2Cl)c1-c1ccc(Cl)cc1` gave a pIC50 of 9.66.
On the same count and under the same terms, to `Cc1cc(CNC(=O)c2nn(-c3ccccc3Cl)c(-c3ccc(Cl)cc3)c2CC#N)no1` belongs 7.82; to `N#CCc1c(C(=O)NC2CCc3ccccc32)nn(-c2ccccc2Cl)c1-c1ccc(Cl)cc1` (stereo not drawn), 9.39; to `N#CCc1c(C(=O)N2CCCCC2c2ccc(F)cc2)nn(-c2ccccc2Cl)c1-c1ccc(Cl)cc1` (stereo not drawn), 7.64.
`CCC(CC)NC(=O)c1nn(-c2ccccc2Cl)c(-c2ccc(Cl)cc2)c1CC#N` showed a pIC50 against Cannabinoid receptor 1 [2] of 8.24.
Take `N#CCc1c(C(=O)N2CCc3ccc(C(F)(F)F)cc3C2)nn(-c2ccccc2Cl)c1-c1ccc(Cl)cc1`: at Cannabinoid receptor 1 [2], the pIC50 is 8.68.
For `N#CCc1c(C(=O)NCc2ccc(Br)cc2)nn(-c2ccccc2Cl)c1-c1ccc(Cl)cc1`, the logD in data set [1] turned out to be 4.4. The pIC50 is 8.24 on Cannabinoid receptor 1 [2] and 8.92 at Cannabinoid receptor 1 [3].
As to `N#CCc1c(C(=O)NCc2ccccc2F)nn(-c2ccccc2Cl)c1-c1ccc(Cl)cc1`, the logD in data set [1] amounted to 4.1. This compound also showed a pIC50 at Cannabinoid receptor 1 [2] of 8.39.
At Cannabinoid receptor 1 [2], `N#CCc1c(C(=O)NC2CCCCCC2)nn(-c2ccccc2Cl)c1-c1ccc(Cl)cc1` showed a pIC50 of 9.31.
In the case of `N#CCc1c(C(=O)N[C@@H]2C[C@H]3CC[C@@H]2C3)nn(-c2ccccc2Cl)c1-c1ccc(Cl)cc1`, at Cannabinoid receptor 1 [2], the pIC50 was 8.66.
With `N#CCc1c(C(=O)NCc2ccc(Cl)cc2Cl)nn(-c2ccccc2Cl)c1-c1ccc(Cl)cc1`, in data set [1], the logD worked out at 4.6. At Cannabinoid receptor 1 [2], the pIC50 was 8.80.
For `COC(=O)C(Cc1ccccc1)NC(=O)c1nn(-c2ccccc2Cl)c(-c2ccc(Cl)cc2)c1CC#N` (stereo not drawn), the pIC50 at Cannabinoid receptor 1 [2] is 8.92.
For `CC(C)C(NC(=O)c1nn(-c2ccccc2Cl)c(-c2ccc(Cl)cc2)c1CC#N)C(=O)O` (stereo not drawn), at Cannabinoid receptor 1 [2], the pIC50 is 5.20.
Take `N#CCc1c(C(=O)NCc2ccc(Cl)cc2)nn(-c2ccccc2Cl)c1-c1ccc(Cl)cc1`: the logD in data set [1] turned out to be 4.4. In addition, the negative-log IC50 (pIC50) against Cannabinoid receptor 1 [2] was 8.92.
In data set [1], `N#CCc1c(C(=O)NCc2c(Cl)cccc2Cl)nn(-c2ccccc2Cl)c1-c1ccc(Cl)cc1` gave a logD of 4.6. At Cannabinoid receptor 1 [2], the pIC50 was 8.15.
On to `N#CCc1c(C(=O)N2CCC(c3ccc(F)cc3)CC2)nn(-c2ccccc2Cl)c1-c1ccc(Cl)cc1`, for which the pIC50 against Cannabinoid receptor 1 [2] is 9.00.
The same measure, in the same setting: to `N#CCc1c(C(=O)N2CCN(c3ncccn3)CC2)nn(-c2ccccc2Cl)c1-c1ccc(Cl)cc1` belongs 8.42.
The compound `N#CCc1c(C(=O)NCc2ccc(F)c(Br)c2)nn(-c2ccccc2Cl)c1-c1ccc(Cl)cc1` displayed a logD in data set [1] of 4.4. At Cannabinoid receptor 1 [2], this compound showed a pIC50 of 9.15.
For `N#CCc1c(C(=O)N2CCC(c3ccc(F)cc3)C2)nn(-c2ccccc2Cl)c1-c1ccc(Cl)cc1` (stereo not drawn), on Cannabinoid receptor 1 [2], the pIC50 was 8.04.
On the same count and under the same terms, under `N#CCc1c(C(=O)NC(Cc2ccccc2)C(=O)O)nn(-c2ccccc2Cl)c1-c1ccc(Cl)cc1` (stereo not drawn) stands 5.35; under `N#CCc1c(C(=O)N2CCC(O)(Cc3ccccc3)CC2)nn(-c2ccccc2Cl)c1-c1ccc(Cl)cc1`, 8.47; under `N#CCc1c(C(=O)Nc2ccc(C(F)(F)F)nc2)nn(-c2ccccc2Cl)c1-c1ccc(Cl)cc1`, 7.85.
As to `N#CCc1ccc(NC(=O)c2nn(-c3ccccc3Cl)c(-c3ccc(Cl)cc3)c2CC#N)cc1`, the logD in data set [1] worked out at 3.8. The compound also had a pIC50 against Cannabinoid receptor 1 [2] of 7.26.
On Cannabinoid receptor 1 [2], `N#CCc1c(C(=O)NCCc2ccccc2)nn(-c2ccccc2Cl)c1-c1ccc(Cl)cc1` gave a negative-log IC50 (pIC50) of 7.80.
`N#CCc1c(C(=O)N2CCCC2c2ccc(F)cc2)nn(-c2ccccc2Cl)c1-c1ccc(Cl)cc1` (stereo not drawn): the pIC50 against Cannabinoid receptor 1 [2] is 7.57.
The compound `N#CCc1c(C(=O)N2Cc3ccc(F)cc3C2)nn(-c2ccccc2Cl)c1-c1ccc(Cl)cc1` gave a pIC50 against Cannabinoid receptor 1 [2] of 8.24.
For the compound `CN(Cc1ccc(F)cc1)C(=O)c1nn(-c2ccccc2Cl)c(-c2ccc(Cl)cc2)c1CC#N`, in data set [1], the logD came to 4.2. At Cannabinoid receptor 1 [2], this compound gave a pIC50 of 8.25.
In the case of `N#CCc1c(C(=O)NCc2ccc(F)cc2)nn(-c2ccccc2Cl)c1-c1ccc(Cl)cc1`, in data set [1], the logD was 4.1. The pIC50 at Cannabinoid receptor 1 [2] was 8.68.
On Cannabinoid receptor 1 [2], `N#CCc1c(C(=O)N2CCC(c3ccccc3C(=O)O)CC2)nn(-c2ccccc2Cl)c1-c1ccc(Cl)cc1` had a pIC50 of 5.55.
Consider `N#CCc1c(C(=O)NN2CCCCC2)nn(-c2ccccc2Cl)c1-c1ccc(Cl)cc1`, for which the logD in data set [1] worked out at 3.6. The compound further gave a negative logarithm of the IC50 (pIC50) against Cannabinoid receptor 1 [2] of 8.12.
In turn, `N#CCc1c(C(=O)N2CCC(O)(c3ccc(F)cc3)CC2)nn(-c2ccccc2Cl)c1-c1ccc(Cl)cc1` showed a pIC50 against Cannabinoid receptor 1 [2] of 8.52.
Regarding `N#CCc1c(C(=O)Nc2cccnc2Cl)nn(-c2ccccc2Cl)c1-c1ccc(Cl)cc1`, in data set [1], the logD turned out to be 4.4. At Cannabinoid receptor 1 [2], this compound gave a pIC50 of 7.74.
For the compound `C[C@H]1CC[C@H](NC(=O)c2nn(-c3ccccc3Cl)c(-c3ccc(Cl)cc3)c2CC#N)CC1`, the pIC50 on Cannabinoid receptor 1 [2] was 8.80.
On Cannabinoid receptor 1 [2], `CS(=O)(=O)C1CCN(C(=O)c2nn(-c3ccccc3Cl)c(-c3ccc(Cl)cc3)c2CC#N)CC1` showed a pIC50 of 7.77.
`N#CCc1c(C(=O)NCc2ccc(C#N)cc2)nn(-c2ccccc2Cl)c1-c1ccc(Cl)cc1` showed a logD in data set [1] of 3.8. The compound further showed a pIC50 against Cannabinoid receptor 1 [2] of 8.38.
As to `N#CCc1c(C(=O)NC2CCCCC2)nn(-c2ccccc2Cl)c1-c1ccc(Cl)cc1`, the pH-dependent lipophilicity (logD) in data set [1] is 3.5. In addition, the pIC50 against Cannabinoid receptor 1 [2] is 8.72.
At Cannabinoid receptor 1 [2], `N#CCc1c(C(=O)N2CCc3ccccc3C2)nn(-c2ccccc2Cl)c1-c1ccc(Cl)cc1` had a pIC50 of 8.24.
Compound `N#CCc1c(C(=O)NCc2cccc(Cl)c2)nn(-c2ccccc2Cl)c1-c1ccc(Cl)cc1` returned a logD in data set [1] of 4.4. The pIC50 against Cannabinoid receptor 1 [2] was 8.59.
`N#CCc1c(C(=O)Nc2cccnc2)nn(-c2ccccc2Cl)c1-c1ccc(Cl)cc1` returned a logD in data set [1] of 3.3. The pIC50 against Cannabinoid receptor 1 [2] is 7.24.
Compound `N#CCc1c(C(=O)NN2CCOCC2)nn(-c2ccccc2Cl)c1-c1ccc(Cl)cc1` showed a pIC50 against Cannabinoid receptor 1 [2] of 7.15.
`N#CCc1c(C(=O)N2CCN(c3ccccc3)CC2)nn(-c2ccccc2Cl)c1-c1ccc(Cl)cc1` had a pIC50 on Cannabinoid receptor 1 [2] of 7.89.
With `N#CCc1c(C(=O)N2CC[C@@H](OCc3ccc(F)cc3)C2)nn(-c2ccccc2Cl)c1-c1ccc(Cl)cc1`, the pIC50 against Cannabinoid receptor 1 [2] is 7.70.
In turn, `CC(=O)C1CCN(C(=O)c2nn(-c3ccccc3Cl)c(-c3ccc(Cl)cc3)c2CC#N)CC1` had a pIC50 on Cannabinoid receptor 1 [2] of 6.70.
With `N#CCc1c(C(=O)Nc2ccc(F)cc2)nn(-c2ccccc2Cl)c1-c1ccc(Cl)cc1`, the logD in data set [1] was 4.2. At Cannabinoid receptor 1 [2], this compound gave a pIC50 of 7.96.
Consider `N#CCc1c(C(=O)NN2CCCCCC2)nn(-c2ccccc2Cl)c1-c1ccc(Cl)cc1`, for which, on Cannabinoid receptor 1 [2], the pIC50 is 9.28.
The same measure, in the same setting: under `COC(=O)c1ccccc1C1CCN(C(=O)c2nn(-c3ccccc3Cl)c(-c3ccc(Cl)cc3)c2CC#N)CC1` stands 8.66.
Take `N#CCc1c(C(=O)NCc2ccc(Br)cc2F)nn(-c2ccccc2Cl)c1-c1ccc(Cl)cc1`: the logD in data set [1] is 4.5. On Cannabinoid receptor 1 [2], the pIC50 is 9.29.
Regarding `CS(=O)(=O)N1CCC(NC(=O)c2nn(-c3ccccc3Cl)c(-c3ccc(Cl)cc3)c2CC#N)CC1`, the pIC50 at Cannabinoid receptor 1 [2] is 7.51.
At Cannabinoid receptor 1 [2], `N#CCc1c(C(=O)N[C@@H]2c3ccccc3C[C@@H]2O)nn(-c2ccccc2Cl)c1-c1ccc(Cl)cc1` (single isomer, unassigned) showed a pIC50 of 8.11.
Same read-out and setting: under `N#CCc1c(C(=O)N[C@H]2c3ccccc3C[C@H]2O)nn(-c2ccccc2Cl)c1-c1ccc(Cl)cc1` (single isomer, unassigned) stands 8.77.
